Test [1] can be described thus: inhibitors of TNFa-induced NFkB p65 translocation, primary screen, imaging, HUVEC, MLSMR starter and 10KST1 sets (AID 438;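 active means inhibition above 20% together with a positive visual image hit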;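 further: compound added about 3h40 before a 20 min TNFalpha stimulation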;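 on inhibition: signal is the nuclear over cytoplasmic p65 intensity ratio per well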). Particulars: HUVEC TNFa-induced p65 nuclear translocation; cell count: measured here: nuclei count (cytotoxicity indicator), at 2.08 µM; inhibition: at 2 µM, stronger effect = higher value, 0% TNFa-plus-vehicle, 100% no-TNFa wells.
A short description of test [2]: endothelial E-selectin expression blockers – imaging, HUVEC, immunofluorescence, MLSMR starter and 10KST1 sets, primary screen (AID 487;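 active means visually confirmed hit in the image check and inhibition above 20%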;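 on inhibition: signal is fraction of cell area covered by stained E-selectin grains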;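 on nuclei count: 100% = median nuclei count of all wells on the same plate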). Particulars: HUVEC TNFalpha-induced E-selectin immunofluorescence imaging, at 2 µM; inhibition: stronger effect = higher value; nuclei count: measured here: cell number, toxicity.
A short description of test [3]: Primary imaging screen for DUSP6 inhibitors that restore phospho-Erk in transfected HeLa cells, chemical complementation (AID 609;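 active means compounds giving at least 50% inhibition in the cell-based MKP-3 phosphatase rescue imaging test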;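 on inhibition: phospho-Erk level distribution per well compared with pooled transfected vehicle control wells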). Particulars: HeLa MKP-3 transfected, phospho-Erk imaging KS statistic, at 10 µM, cells stimulated with TPA for 15 min.
Test [4] has as its target Dual specificity protein phosphatase 6 (Homo sapiens) (UniProt Q16828). Described as above. To be noted: HeLa MKP-3 transfected, phospho-Erk imaging KS statistic; at 10 µM; stronger effect = higher value; cells stimulated with TPA for 15 min.
For test [5], the target named is Voltage-gated potassium channel subunit beta-2 (Rattus norvegicus) (UniProt P62483). Nature of the test: inhibitors of rat Kvbeta2 reductase activity – biochemical, NADPH fluorescence, primary screen (AID 622;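 active means fluorescence slope higher than the sample average by over 3 SD, cut at about -0.22 in these data, passing the limit was not always enough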;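 further: slope of raw intensity against log time taken from 70 to 1610 s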). To be noted: recombinant KvBeta, 4-cyanobenzaldehyde reduction, at 10 µM, stronger effect = higher value.
For test [6] the target is unchanged. Nature of the test: enhancers of rat Kvbeta2 NADPH turnover – biochemical, NADPH fluorescence, primary screen (AID 623;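 active means NADPH fluorescence slope more negative than the mean of all samples by about 3 SD, 99.7% confidence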;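 further: fluorescence intensity change per second fitted from 20 to 320 s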). Particulars: Recombinant KvBeta, NADPH fluorescence decrease slope, 10 min; at 10 µM; stronger effect = lower value.
Test [7] has as its target Muscarinic acetylcholine receptor M4 (Homo sapiens) (UniProt P08173). Nature of the test: M4-linked GIRK flux change, two-sided – cell-based, HEK293 M4/GIRK, thallium flux, BTC-AM, M4 allosteric agonist project, primary screen (AID 625;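 active means fluorescence slope after compound addition differing from the mean of all tested samples at 99.7% confidence, mostly higher but some lower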;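 further: thallium influx through GIRK channels coupled to M4 in HEK293 cells with BTC-AM dye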). Particulars: at 10 µM, actives lie on both sides. The method, boiled down: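 System: HEK293 cells with M4 receptor and GIRK channels | Incubation: Cells overnight at 37 °C, BTC-AM loading 1 h, reads 2 min total | Technique: Kinetic BTC-AM fluorescence sampled at 1 Hz, 10 s pre-addition baseline | Measure: Post-addition slope, 15–24 s, of baseline-normalized fluorescence | Control set: Carbachol positive, DMSO negative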

A short description of test [8]: inhibitors of larval lipid processing in zebrafish, primary screen, whole organism, PED6 fluorescence, gall bladder and intestine (AID 686;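 active means a full or partial loss of lipid-probe fluorescence in the fish gall bladder, intestine or both, judged by eye; inactive means no fluorescence loss, or compound toxic to the fish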;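 further: larvae 5 to 7 days old with five fish per well; signal comes from phospholipase A2 cleavage of quenched PED6 carried via bile; overnight exposure to compound and PED6 before scoring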). Particulars: Zebrafish larvae PED6 lipid processing, fluorescence scoring; screened at 20 µM (by protocol). Summed up:
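Test system – live zebrafish larvae aged 5-7 days, whole organism · Buffer or medium – E3 fish medium · Reagent – quenched phospholipase substrate PED6, 100 nM final, ingested by larvae · Doses – 20 µM single dose · Incubation – overnight compound and PED6 incubation · Technique – visual fluorescence microscopy scoring of gall bladder, gut · Read-out basis – visual per-well fluorescence inhibition score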

Test [9] can be described thus: loss of swimming-algae plug formation – whole organism, Chlamydomonas reinhardtii, WT vs cilia-less mutant, absorbance, 96-well, primary screen (AID 463189).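 Further: 0% = wild type cc124 cells in DMSO and 100% = ciliumless bld1 mutant cells.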 Particulars: Chlamydomonas reinhardtii gravitaxis, OD600 absorbance, 2 days; at 10 µM; stronger effect = higher value.
Setting [10] is: measured here: cell density z-score.
Where [11] appears, read: measured here: nuclear c-Myc green intensity z-score.
The mark [12] stands for this setting: measured here: nuclear pErk red intensity z-score, stronger effect = higher value.

Molecules are shown by their SMILES. Active and inactive are the calls of the source.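 How the source made its calls, unless noted: active means inhibition at or above 50% relative to wild type and mutant plate controls; inactive means inhibition below 50%.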

Chain of Dual specificity protein phosphatase 6 (Homo sapiens) (Q16828 whole entry, looked up): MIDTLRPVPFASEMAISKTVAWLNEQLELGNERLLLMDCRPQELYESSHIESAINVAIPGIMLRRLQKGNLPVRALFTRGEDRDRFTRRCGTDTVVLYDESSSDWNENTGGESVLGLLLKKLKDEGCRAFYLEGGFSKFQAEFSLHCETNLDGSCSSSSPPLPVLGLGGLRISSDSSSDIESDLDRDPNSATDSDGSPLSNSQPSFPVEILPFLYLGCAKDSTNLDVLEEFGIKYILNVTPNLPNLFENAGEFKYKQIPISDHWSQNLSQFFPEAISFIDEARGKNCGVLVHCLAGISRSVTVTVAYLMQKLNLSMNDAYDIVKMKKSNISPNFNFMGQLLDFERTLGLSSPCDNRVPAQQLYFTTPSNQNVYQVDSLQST
Chain of Voltage-gated potassium channel subunit beta-2 (Rattus norvegicus) (P62483 whole entry, looked up): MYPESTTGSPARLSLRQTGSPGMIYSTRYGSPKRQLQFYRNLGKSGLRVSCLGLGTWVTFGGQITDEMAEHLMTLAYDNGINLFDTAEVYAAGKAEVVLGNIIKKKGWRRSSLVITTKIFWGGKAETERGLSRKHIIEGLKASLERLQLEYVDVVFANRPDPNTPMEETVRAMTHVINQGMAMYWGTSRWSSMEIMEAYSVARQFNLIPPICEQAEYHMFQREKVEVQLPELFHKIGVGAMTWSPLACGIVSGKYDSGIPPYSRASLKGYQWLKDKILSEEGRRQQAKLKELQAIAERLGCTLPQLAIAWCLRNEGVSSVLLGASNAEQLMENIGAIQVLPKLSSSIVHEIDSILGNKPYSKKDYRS
Chain of Muscarinic acetylcholine receptor M4 (Homo sapiens) (P08173 whole entry, looked up): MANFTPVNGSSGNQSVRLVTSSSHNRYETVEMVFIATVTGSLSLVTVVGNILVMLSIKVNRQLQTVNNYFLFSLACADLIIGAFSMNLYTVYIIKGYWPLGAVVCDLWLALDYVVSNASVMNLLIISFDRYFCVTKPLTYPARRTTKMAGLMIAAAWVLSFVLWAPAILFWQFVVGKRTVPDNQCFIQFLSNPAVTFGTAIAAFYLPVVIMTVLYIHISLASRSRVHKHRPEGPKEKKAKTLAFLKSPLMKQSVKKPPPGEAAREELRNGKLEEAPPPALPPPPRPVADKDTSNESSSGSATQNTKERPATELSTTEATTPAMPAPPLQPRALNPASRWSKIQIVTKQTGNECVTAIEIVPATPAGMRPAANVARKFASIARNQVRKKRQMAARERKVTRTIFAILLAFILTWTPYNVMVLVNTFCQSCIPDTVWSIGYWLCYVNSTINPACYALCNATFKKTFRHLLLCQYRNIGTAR

As for `O=C1C(=O)N(Cc2cccnc2)C(c2ccccn2)/C1=C(/O)c1ccccc1` (stereo not given), in [1], the cell count turned out to be 620. The inhibition is -5.9% (inactive) in [1], -74.4% (inactive) in [2], -8.95% (inactive) in test [4] and 6.67% (inactive) in test [9]. The nuclei count in test [2] came to 158%. Further, the z-score in test [3] (setting [10]) was -0.531; in test [3] (setting [11]) it was 0.731; in test [3] (setting [12]), -0.436. Also, the fluorescence slope in test [5] was -0.503 (inactive); in test [7], 0.00562 (inactive). The NADPH fluorescence slope in test [6] is -6.6e-05 (inactive). Moreover, in test [8], the compound was called inactive.

Regarding `C[n+]1cccc(CNC(=O)/C=N/O)c1`, the cell count in test [1] worked out at 621. Besides, the inhibition in [1] is -2.4% (inactive); in test [2] it was -126% (inactive); in test [4], 6.04% (inactive); in test [9], -6.73% (inactive). This compound gave a nuclei count in [2] of 158%. Moreover, the values for the z-score in test [3] (setting [10]), in test [3] (setting [11]) and in test [3] (setting [12]) were -2.05, 3.02 and 0.751, respectively. For the same compound, the fluorescence slope in [5] is -0.47 (inactive); in test [7], 0.00464 (inactive). In test [6], the NADPH fluorescence slope was -3e-05 (inactive). For the same compound, in test [8], the compound was called inactive.

Take `CC(C)(C)NC(=O)/C=N/O`: the cell count in test [1] was 637. For the same compound, the inhibition is -13.4% (inactive) in [1], -71.6% (inactive) in test [2], 1.63% (inactive) in test [4] and 25.5% (inactive) in test [9]. The nuclei count in test [2] came to 166%. Also, the z-score in test [3] (setting [10]) was -0.0727; in [3] (setting [11]) it was -0.26; in test [3] (setting [12]), 0.222. Besides, the fluorescence slope in test [5] is -0.466 (inactive); in [7], 0.00655 (inactive). In [6], the NADPH fluorescence slope was -3.8e-05 (inactive). Moreover, the compound was classed as inactive in test [8].

For the compound `COc1ccc(C2C(C#N)=C(C)NC3=C2C(=O)c2ccccc23)cc1` (stereo not given), the cell count in [1] was 678. The inhibition in [1] was 0.7% (inactive); in [2], -27.5% (inactive); in test [4], 21.8% (inactive); in test [9], -2.6% (inactive). Besides, the nuclei count in test [2] stood at 145%. In addition, the z-score was 1.09 in test [3] (setting [10]), 1.69 in test [3] (setting [11]) and -1.69 in test [3] (setting [12]). Besides, the fluorescence slope in [5] was -0.5 (inactive); in test [7], 0.00419 (inactive). Besides, the NADPH fluorescence slope in test [6] is -4.8e-05 (inactive). In addition, the result in test [8] was inactive.

Turning to `N#C/C(C(=O)NCc1ccco1)=C1/SC(Cc2ccc(Cl)cc2)C(=O)N1c1ccccc1` (stereo not given), the cell count in test [1] was 633. The inhibition was -0.2% (inactive) in [1], -35.3% (inactive) in [2], -9.53% (inactive) in test [4] and 2.21% (inactive) in [9]. In [2], the nuclei count is 104%. In addition, the z-score in test [3] (setting [10]) is 0.196; in test [3] (setting [11]) it was -0.248; in test [3] (setting [12]), -0.52. The fluorescence slope in [5] is -0.428 (inactive); in [7], 0.00683 (inactive). The NADPH fluorescence slope in [6] is -5.4e-05 (inactive). Also, the call in test [8] was inactive.

For `COc1ccc(N2C(=O)CC(N(Cc3ccc(S(N)(=O)=O)cc3)C(C)=O)C2=O)cc1` (stereo not given), the cell count in [1] is 550. Further, the inhibition in test [1] is 4.1% (inactive); in test [2], 19.1% (inactive); in test [4] it was 20.2% (inactive); in test [9] it was 9.88% (inactive). This compound displayed a nuclei count in test [2] of 126%. The z-score in test [3] (setting [10]) was 0.546; in [3] (setting [11]) it was -0.739; in test [3] (setting [12]), 0.891. The fluorescence slope is -0.481 (inactive) in [5] and 0.00578 (inactive) in test [7]. Also, the NADPH fluorescence slope in test [6] is -3.2e-05 (inactive). The result in [8] was inactive.

Take `CCc1nc(NCC(C)C)c(C#N)c2c1COC(C)(C)C2`: the cell count in test [1] came out at 547. For the same compound, the inhibition in test [1] is 7.2% (inactive); in test [2], -13.8% (inactive); in [4], -9.91% (inactive); in test [9], -8.36% (inactive). In test [2], this compound registered a nuclei count of 106%. For the same compound, the values for the z-score in test [3] (setting [10]), in [3] (setting [11]) and in test [3] (setting [12]) were -2.04, -0.00331 and 2.22, respectively. The figures for the fluorescence slope in [5] and in test [7] were -0.203 (inactive) and 0.00805 (inactive), respectively. In test [6], the NADPH fluorescence slope is 2.4e-07 (inactive). In test [8], the compound was classed as inactive.

In the case of `O=C(NCc1cccnc1)NC(C(F)(F)F)C(F)(F)F`, the cell count in [1] worked out at 671. Further, the inhibition in [1] was -1.2% (inactive); in [2] it was -24.5% (inactive); in test [4] it was 1.63% (inactive); in test [9], -3.5% (inactive). In test [2], this compound had a nuclei count of 148%. Moreover, the values for the z-score in [3] (setting [10]), in [3] (setting [11]) and in [3] (setting [12]) were 0.957, -0.408 and -4.89, respectively. Besides, the fluorescence slope in test [5] was -0.454 (inactive); in [7], 0.00444 (inactive). In test [6], the NADPH fluorescence slope was -5.1e-05 (inactive). Moreover, the call in test [8] was inactive.

With `COc1cccc(C(=O)N2CCN(Cc3ccccn3)CC2)c1OC`, the cell count in test [1] turned out to be 503. Further, the inhibition was -5.7% (inactive) in test [1], -70.6% (inactive) in test [2], -12.3% (inactive) in [4] and 1.71% (inactive) in test [9]. In [2], this compound had a nuclei count of 158%. The z-score in test [3] (setting [10]) was -2.51; in test [3] (setting [11]), 0.355; in [3] (setting [12]), 0.989. In addition, the fluorescence slope in [5] is -0.466 (inactive); in test [7] it was 0.00645 (inactive). Moreover, in [6], the NADPH fluorescence slope was -5.6e-05 (inactive). In addition, in [8], the compound was classed as inactive.

For the compound `Cc1cccn2c(=O)c3cc(C(N)=S)c(=N)n(CCCOC(C)C)c3nc12`, the cell count in test [1] turned out to be 637. Moreover, the inhibition was -5.4% (inactive) in test [1], -92.7% (inactive) in test [2], 12.7% (inactive) in [4] and 145% (active) in test [9]. In test [2], the nuclei count stood at 153%. The z-score is 1.81 in test [3] (setting [10]), -0.956 in test [3] (setting [11]) and -1.49 in [3] (setting [12]). The fluorescence slope in test [5] was -0.447 (inactive); in test [7], 0.00286 (inactive). In addition, the NADPH fluorescence slope in test [6] is -3.3e-05 (inactive). Moreover, in [8], the outcome was inactive.

As usually defined, the inhibition is the drop in the measured response relative to a control, in per cent.

Source of the values: PubChem BioAssay.
